Data as given in ChEMBL document CHEMBL4811218, “Discovery and optimization of withangulatin A derivatives as novel glutaminase 1 inhibitors for the treatment of triple-negative breast cancer” (Eur J Med Chem, 2021).
The source made the active and inactive calls. The rule behind the calls is not given here.

Experiments:
[1] = Toxicity in BALB/c nude mouse xenografted with human MDA-MB-231 cells assessed as kidney tissue damage at 25 to 50 mg/kg, ip administered every 3 days for 4 weeks; assay type: organism-based; details: in vivo, 672 h, dose 25-50 mg/kg
How it was run: (§1)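 Xenograft-bearing nude mice (MDA-MB-231, s.c. right flank, treated from about 100 mm³) received 25 or 50 mg/kg i.p. every three days for four weeks. At the end mice were euthanized, and visceral organs were fixed in 4% paraformaldehyde for histopathology.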

[2] = target: T1, Glutaminase kidney isoform, mitochondrial (Homo sapiens) (UniProt O94925); assay: Inhibition of human GLS1 at 10 uM relative to control
T1 sequence (whole entry): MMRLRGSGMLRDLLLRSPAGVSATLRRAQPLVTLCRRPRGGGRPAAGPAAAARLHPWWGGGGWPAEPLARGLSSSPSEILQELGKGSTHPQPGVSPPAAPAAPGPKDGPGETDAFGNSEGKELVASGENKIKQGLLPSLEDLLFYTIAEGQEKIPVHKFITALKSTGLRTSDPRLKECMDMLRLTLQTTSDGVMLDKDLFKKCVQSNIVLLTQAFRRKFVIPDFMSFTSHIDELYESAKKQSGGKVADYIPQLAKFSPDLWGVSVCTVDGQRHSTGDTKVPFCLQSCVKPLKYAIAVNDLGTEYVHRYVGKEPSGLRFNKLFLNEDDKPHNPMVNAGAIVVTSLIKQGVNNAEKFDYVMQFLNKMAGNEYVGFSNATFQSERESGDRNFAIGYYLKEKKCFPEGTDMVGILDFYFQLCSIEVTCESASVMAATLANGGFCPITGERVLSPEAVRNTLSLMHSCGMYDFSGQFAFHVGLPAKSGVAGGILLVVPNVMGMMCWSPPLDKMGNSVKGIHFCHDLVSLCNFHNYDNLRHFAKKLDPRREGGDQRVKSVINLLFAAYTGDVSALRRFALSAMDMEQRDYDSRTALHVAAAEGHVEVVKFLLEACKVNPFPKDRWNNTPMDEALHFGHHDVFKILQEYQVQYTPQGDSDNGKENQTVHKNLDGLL
How it was run: (§2)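 Human GLS1 hydrolase activity measured with a commercial GLS1 inhibitor screening kit, following the manufacturer's protocol. Single-point screening was run at 10 μM.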

[3] = system: MDA-MB-231; assay: Induction of apoptosis in human MDA-MB-231 cells assessed as early apoptotic cells at 320 nM incubated for 12 hrs by annexin V-FITC/PI based flow cytometric analysis (reference value: 1.2%); assay type: functional
How it was run: (§3)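 Cells exposed to compound or 0.1% DMSO for 12 h at 37°C, then resuspended in PBS at 1×10^5 cells/mL. Stained with annexin V-FITC and PI for 20 min at room temperature in the dark, then analysed by flow cytometry. Quadrant percentages reported: lower right early apoptotic, upper right late apoptotic. n = 4, mean ± SD.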

[4] = target: T1, Glutaminase kidney isoform, mitochondrial (Homo sapiens); assay: Potency index, ratio of WA IC50 to compound IC50 for inhibition of human GLS1; how it was run: as §2
[5] = system: MDA-MB-231; assay: Potency index, ratio of WA IC50 to compound IC50 for antiproliferative activity against human MDA-MB-231 cells after 24 hrs by MTT assay; assay type: functional
How it was run: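 Ratio calculated from MTT IC50 values in MDA-MB-231 cells. Cells seeded at 5×10^3/well for 24 h, then treated 24 h at 0.078-10 µM with 0.1% DMSO as vehicle. Absorbance read at 570 nm after 4 h MTT and DMSO solubilization. Triplicate wells, at least three repeats.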

[6] = system: MDA-MB-231; assay: Induction of apoptosis in human MDA-MB-231 cells assessed as late apoptotic cells at 160 nM incubated for 12 hrs by annexin V-FITC/PI based flow cytometric analysis (reference value: 0.7%); assay type: functional; how it was run: as §3
[7] = system: MDA-MB-231; assay: Induction of apoptosis in human MDA-MB-231 cells assessed as increase in cleaved caspase-3 expression after 12 hrs by Western blotting analysis; assay type: functional, cell-based; details: dose 160-640 nM
How it was run: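 MDA-MB-231 cells exposed to graded concentrations or 0.1% DMSO; the methods state 24 h, the legend 12 h. Lysed in RIPA, 80 µg protein per lane on SDS-PAGE and transferred to PVDF. Probed overnight at 4°C for caspase-3, cleaved caspase-3, caspase-9 and cleaved caspase-9, with GAPDH as loading control. HRP secondaries, ECL detection, densitometry. n = 4.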

[8] = system: MDA-MB-231; assay: Induction of apoptosis in human MDA-MB-231 cells assessed as necrotic cells at 640 nM incubated for 12 hrs by annexin V-FITC/PI based flow cytometric analysis (reference value: 0.1%); assay type: functional; how it was run: as §3
[9] = Toxicity in BALB/c nude mouse xenografted with human MDA-MB-231 cells assessed as spleen tissue damage at 25 to 50 mg/kg, ip administered every 3 days for 4 weeks; assay type: organism-based; details: in vivo, 672 h, dose 25-50 mg/kg; how it was run: as §1
[10] = system: MDA-MB-231; assay: Induction of apoptosis in human MDA-MB-231 cells assessed as viable cells at 320 nM incubated for 12 hrs by annexin V-FITC/PI based flow cytometric analysis (reference value: 98.1%); assay type: functional; details: read-out: Activity; how it was run: as §3
[11] = Toxicity in BALB/c nude mouse xenografted with human MDA-MB-231 cells assessed as liver tissue damage at 25 to 50 mg/kg, ip administered every 3 days for 4 weeks; assay type: organism-based; details: in vivo, 672 h, dose 25-50 mg/kg; how it was run: as §1
[12] = system: MDA-MB-231; assay: Induction of apoptosis in human MDA-MB-231 cells assessed as viable cells at 160 nM incubated for 12 hrs by annexin V-FITC/PI based flow cytometric analysis (reference value: 98.1%); assay type: functional; details: read-out: Activity; how it was run: as §3
[13] = target: T2, Glutaminase kidney isoform, mitochondrial (Homo sapiens, UniProt O94925); assay: Inhibition of human GLS1; how it was run: as §2
T2 sequence (O94925 whole entry): T1 sequence (whole entry)

[14] = system: MDA-MB-231; assay: Induction of apoptosis in human MDA-MB-231 cells assessed as necrotic cells at 160 nM incubated for 12 hrs by annexin V-FITC/PI based flow cytometric analysis (reference value: 0.1%); assay type: functional; how it was run: as §3
[15] = system: MDA-MB-231; assay: Antitumor activity against human MDA-MB-231 cells xenografted in BALB/c nude mouse assessed as tumor growth inhibition at 25 to 50 mg/kg, ip administered every 3 days for 4 weeks; assay type: functional, organism-based; details: dose 25-50 mg/kg
How it was run: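 Nude mice given 3×10^6 MDA-MB-231 cells in 200 µL PBS, injected subcutaneously into the right flank. Once tumors reached about 100 mm³, mice were randomized into four groups. Dosing was 25 or 50 mg/kg i.p. every three days for four weeks. Tumor volume, tumor weight and body weight were followed. n = 6, mean ± SD.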

[16] = system: MDA-MB-231; assay: Induction of apoptosis in human MDA-MB-231 cells assessed as necrotic cells at 320 nM incubated for 12 hrs by annexin V-FITC/PI based flow cytometric analysis (reference value: 0.1%); assay type: functional; how it was run: as §3
[17] = system: MDA-MB-231; assay: Induction of apoptosis in human MDA-MB-231 cells assessed as early apoptotic cells at 160 nM incubated for 12 hrs by annexin V-FITC/PI based flow cytometric analysis (reference value: 1.2%); assay type: functional; how it was run: as §3
[18] = system: MDA-MB-231; assay: Antiproliferative activity against human MDA-MB-231 cells after 24 hrs by MTT assay; assay type: functional, cell-based

inhibition [2]: 87.2% | Ratio IC50 [4]: 20 | IC50 [13]: 1080 nM | IC50 ([18]; MDA-MB-231, 24 h): 320 nM
SMILES: CC(=O)O[C@H]1C=C([C@H](C)[C@H]2CC(C)=C(C)C(=O)O2)[C@@]2(C)CC[C@H]3[C@@H](C[C@H]4O[C@]45[C@@H](OC(=O)CCCC(=O)Nc4ccc(N6CCOCC6)c(F)c4)C=CC(=O)[C@]35C)[C@@]12O
Activity [1]: Non-Toxic | Activity [3]: 16.7% | Ratio IC50 [5]: 20 | Activity [6]: 1% | Activity [7]: Dose-Dependent Effect | Activity [8]: 0.1% | Activity [9]: Non-Toxic | viability at 0.32 µM [10]: 80.3% | Activity [11]: Non-Toxic | viability at 0.16 µM [12]: 96.3% | Activity [14]: 0.2% | Activity [15]: Active | Activity [16]: 0.1% | Activity [17]: 2.6% | Activity [18]: Dose-Dependent Effect
